Laboratory results reported in ChEMBL document CHEMBL1156597, “Structure-activity relationship of kahalalide F synthetic analogues” (J Med Chem, 2008).

What was measured:
DU-145 = test: Cytotoxicity against human DU145 cells after 48 hrs by SRB assay; assay type: functional, cell-based; settings: Homo sapiens, DU-145, 48 h; for CC50: read-out: LC50 (the source's name)
In short: (§1)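 Cells grown in RPMI 1640 with 10% FBS and penicillin/streptomycin at 37 °C and 5% CO₂, trypsinized, then seeded at 5 × 10³/well. After 18 h drug-free attachment, samples in DMSO/EtOH/PBS (0.5:0.5:99) were added for 48 h continuous exposure. Cells were fixed with cold TCA (1 h, 4 °C) and stained with SRB (10 min). Tris-solubilized stain read at 490 nm. Triplicate wells, mean ± SD; GI₅₀ derived.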

LNCaP = test: Cytotoxicity against human LNcaP cells after 48 hrs by SRB assay; assay type: functional; settings: for CC50: read-out: LC50 (the source's name); in short: as §1
[1] = Cytotoxicity against human IGROV cells after 48 hrs by SRB assay; assay type: functional; settings: for CC50: read-out: LC50 (the source's name); in short: as §1
[2] = Cytotoxicity against human IGROV-ET cells after 48 hrs by SRB assay; assay type: functional; settings: for CC50: read-out: LC50 (the source's name); in short: as §1
SK-BR-3 = test: Cytotoxicity against human SKBR3 cells after 48 hrs by SRB assay; assay type: functional; settings: SK-BR-3, 48 h; for GI50: read-out: GI50; for CC50: read-out: LC50 (the source's name); in short: as §1
SK-MEL-28 = test: Cytotoxicity against human SK-MEL-28 cells after 48 hrs by SRB assay; assay type: functional, cell-based; settings: Homo sapiens, SK-MEL-28, 48 h; for CC50: read-out: LC50 (the source's name); in short: as §1
A549 = test: Cytotoxicity against human A549 cells after 48 hrs by SRB assay; assay type: functional, cell-based; settings: Homo sapiens, A549, 48 h; in short: as §1
K562 = test: Cytotoxicity against human K562 cells after 48 hrs by SRB assay; assay type: functional; settings: K562, 48 h; for CC50: read-out: LC50 (the source's name); in short: as §1
PANC-1 = test: Cytotoxicity against human PANC1 cells after 48 hrs by SRB assay; assay type: functional; settings: PANC-1, 48 h; for CC50: read-out: LC50 (the source's name); in short: as §1
HT-29 = test: Cytotoxicity against human HT29 cells after 48 hrs by SRB assay; assay type: functional, cell-based; settings: Homo sapiens, HT-29, 48 h; for CC50: read-out: LC50 (the source's name); in short: as §1
LoVo [3] = test: Cytotoxicity against human LoVo cells after 48 hrs by SRB assay; assay type: functional; settings: for CC50: read-out: LC50 (the source's name)
LoVo [4] = test: Cytotoxicity against human doxorubicin resistant LoVo cells after 48 hrs by SRB assay; assay type: functional; settings: for CC50: read-out: LC50 (the source's name); in short: as §1
HeLa = test: Cytotoxicity against human HeLa cells after 48 hrs by SRB assay; assay type: functional; settings: for CC50: read-out: LC50 (the source's name); in short: as §1
[5] = Cytotoxicity against human HeLa-APL cells after 48 hrs by SRB assay; assay type: functional; in short: as §1

C/C=C1\NC(=O)[C@H](Cc2ccccc2)NC(=O)[C@@H](C(C)C)NC(=O)[C@@H]([C@H](C)CC)NC(=O)[C@H](NC(=O)[C@H](NC(=O)[C@H](CCCN)NC(=O)[C@H]2CCCN2C(=O)[C@H](NC(=O)[C@@H](NC(=O)[C@@H](NC(=O)[C@H](NC(=O)CC[C@@H](C)[C@H]2CC[C@H]3[C@@H]4CC[C@@H]5C[C@H](OC(=O)C(F)(F)F)CC[C@]5(C)[C@H]4CC[C@]23C)C(C)C)[C@@H](C)O)C(C)C)C(C)C)[C@H](C)CC)[C@H](C)OC(=O)[C@H](C(C)C)NC1=O
GI50 (DU-145): 524 nM
GI50 (DU-145; read-out: GI50): 394 nM
CC50 (DU-145): 568 nM
GI50 (LNCaP): 851 nM
TGI (LNCaP): 912 nM
CC50 (LNCaP): 980 nM
GI50 [1]: 500 nM
GI50 ([1]; read-out: GI50): 375 nM
CC50 [1]: 404 nM
GI50 [2]: 406 nM
GI50 ([2]; read-out: GI50): 352 nM
CC50 [2]: 468 nM
TGI (SK-BR-3): 166 nM
GI50 (SK-BR-3): 118 nM
CC50 (SK-BR-3): 233 nM
GI50 (SK-MEL-28): 190 nM
GI50 (SK-MEL-28; read-out: GI50): 209 nM
CC50 (SK-MEL-28): 172 nM
GI50 (A549): 949 nM
LC50 (A549): 851 nM
GI50 (A549; read-out: GI50): 1060 nM
GI50 (K562): 967 nM
TGI (K562): 795 nM
CC50 (K562): 1170 nM
GI50 (PANC-1): 1640 nM
TGI (PANC-1): 1440 nM
CC50 (PANC-1): 1440 nM
GI50 (HT-29): 387 nM
TGI (HT-29): 450 nM
CC50 (HT-29): 761 nM
GI50 (LoVo [3]): 340 nM
TGI (LoVo [3]): 374 nM
CC50 (LoVo [3]): 795 nM
GI50 (LoVo [4]): 227 nM
TGI (LoVo [4]): 220 nM
CC50 (LoVo [4]): 211 nM
GI50 (HeLa): 1070 nM
TGI (HeLa): 978 nM
CC50 (HeLa): 886 nM
GI50 [5]: 1040 nM
LC50 (concentration giving 50% net cell kill) [5]: 638 nM
TGI [5]: 802 nM

C/C=C1\NC(=O)[C@H](Cc2ccccc2)NC(=O)[C@@H](C(C)C)NC(=O)[C@@H]([C@H](C)CC)NC(=O)[C@H](NC(=O)[C@H](NC(=O)[C@H](CCCN)NC(=O)[C@H]2CCCN2C(=O)[C@H](NC(=O)[C@@H](NC(=O)[C@@H](NC(=O)[C@H](NC(=O)CCCC(C)C)C(C)C)[C@@H](C)O)C(C)C)C(C)C)[C@H](C)CC)CNC(=O)[C@H](C(C)C)NC1=O
CC50 (DU-145): 1670 nM
CC50 (LNCaP): 1550 nM
CC50 [1]: 637 nM
CC50 [2]: 710 nM
TGI (SK-BR-3): 8040 nM
GI50 (SK-BR-3): 8660 nM
CC50 (SK-BR-3): 2810 nM
CC50 (SK-MEL-28): 1460 nM
LC50 (A549): 1930 nM
CC50 (K562): 2460 nM
CC50 (PANC-1): 2560 nM
CC50 (HT-29): 895 nM
GI50 (LoVo [3]): 11500 nM
TGI (LoVo [3]): 9550 nM
CC50 (LoVo [3]): 4840 nM
CC50 (HeLa): 1050 nM
LC50 (concentration giving 50% net cell kill) [5]: 1340 nM

C/C=C1\NC(=O)[C@H](Cc2ccccc2)NC(=O)[C@@H](CCC2CCCCC2)NC(=O)[C@@H](CCC2CCCCC2)NC(=O)[C@H](NC(=O)[C@@H](CCC2CCCCC2)NC(=O)[C@H](CCCN)NC(=O)[C@H]2CCCN2C(=O)[C@H](NC(=O)[C@@H](NC(=O)[C@@H](NC(=O)[C@H](NC(=O)CCCC(C)C)C(C)C)[C@@H](C)O)C(C)C)C(C)C)[C@H](C)OC(=O)[C@H](C(C)C)NC1=O
GI50 (DU-145): 125 nM
GI50 (DU-145; read-out: GI50): 148 nM
CC50 (DU-145): 104 nM
GI50 (LNCaP): 304 nM
TGI (LNCaP): 415 nM
CC50 (LNCaP): 633 nM
GI50 [1]: 139 nM
GI50 ([1]; read-out: GI50): 214 nM
CC50 [1]: 161 nM
GI50 [2]: 227 nM
GI50 ([2]; read-out: GI50): 255 nM
CC50 [2]: 55 nM
TGI (SK-BR-3): 201 nM
GI50 (SK-BR-3): 249 nM
CC50 (SK-BR-3): 87.8 nM
GI50 (SK-MEL-28): 159 nM
GI50 (SK-MEL-28; read-out: GI50): 174 nM
CC50 (SK-MEL-28): 144 nM
GI50 (A549): 173 nM
LC50 (A549): 222 nM
GI50 (A549; read-out: GI50): 161 nM
GI50 (K562): 363 nM
TGI (K562): 630 nM
CC50 (K562): 980 nM
GI50 (PANC-1): 1320 nM
TGI (PANC-1): 1380 nM
CC50 (PANC-1): 1450 nM
GI50 (HT-29): 359 nM
TGI (HT-29): 339 nM
CC50 (HT-29): 320 nM
GI50 (LoVo [3]): 282 nM
TGI (LoVo [3]): 274 nM
CC50 (LoVo [3]): 264 nM
CC50 (LoVo [4]): 27.4 nM
GI50 (HeLa): 255 nM
TGI (HeLa): 361 nM
CC50 (HeLa): 586 nM
GI50 [5]: 233 nM
LC50 (concentration giving 50% net cell kill) [5]: 573 nM
TGI [5]: 3400 nM

C/C=C1\NC(=O)[C@H](Cc2ccccc2)NC(=O)[C@@H](C(C)C)NC(=O)[C@@H]([C@H](C)CC)NC(=O)[C@H](NC(=O)[C@H](NC(=O)[C@H](CCCN)NC(=O)[C@H]2CCCN2C(=O)[C@H](NC(=O)[C@@H](NC(=O)[C@@H](NC(=O)[C@H](NC(=O)CC[C@@H](C)[C@H]2CC[C@H]3[C@@H]4CC[C@@H]5C[C@H](OC(=O)C(F)(F)F)CC[C@]5(C)[C@H]4CC[C@]23C)C(C)C)[C@@H](C)OC(=O)C(F)(F)F)C(C)C)C(C)C)[C@H](C)CC)[C@H](C)OC(=O)[C@H](C(C)C)NC1=O
GI50 (DU-145): 683 nM
GI50 (DU-145; read-out: GI50): 698 nM
CC50 (DU-145): 663 nM
GI50 (LNCaP): 729 nM
TGI (LNCaP): 783 nM
CC50 (LNCaP): 838 nM
GI50 [1]: 384 nM
GI50 ([1]; read-out: GI50): 405 nM
CC50 [1]: 317 nM
GI50 [2]: 700 nM
GI50 ([2]; read-out: GI50): 638 nM
CC50 [2]: 2030 nM
TGI (SK-BR-3): 116 nM
GI50 (SK-BR-3): 78.4 nM
CC50 (SK-BR-3): 185 nM
GI50 (SK-MEL-28): 158 nM
GI50 (SK-MEL-28; read-out: GI50): 201 nM
CC50 (SK-MEL-28): 124 nM
GI50 (A549): 890 nM
LC50 (A549): 835 nM
GI50 (A549; read-out: GI50): 946 nM
GI50 (K562): 1070 nM
TGI (K562): 857 nM
CC50 (K562): 1220 nM
GI50 (PANC-1): 1660 nM
TGI (PANC-1): 1370 nM
CC50 (PANC-1): 1370 nM
GI50 (HT-29): 463 nM
TGI (HT-29): 479 nM
CC50 (HT-29): 921 nM
GI50 (LoVo [3]): 285 nM
TGI (LoVo [3]): 337 nM
CC50 (LoVo [3]): 614 nM
GI50 (LoVo [4]): 336 nM
TGI (LoVo [4]): 381 nM
CC50 (LoVo [4]): 2110 nM
CC50 (HeLa): 789 nM
LC50 (concentration giving 50% net cell kill) [5]: 710 nM
